Results reported in ChEMBL document CHEMBL4627381, “Licochalcone A Selectively Resensitizes ABCG2-Overexpressing Multidrug-Resistant Cancer Cells to Chemotherapeutic Drugs” (J Nat Prod, 2020).

Legend:
[1] = target: T1, Broad substrate specificity ATP-binding cassette transporter ABCG2 (Homo sapiens, UniProt Q9UNQ0); test: Modulation of human ABCG2 expressed in HEK293/R482 cells assessed as increase in intracellular pheophorbide A accumulation at 20 uM incubated for 1 hr by FACScan flow cytometry; format: cell-based
T1 sequence (Q9UNQ0 whole entry): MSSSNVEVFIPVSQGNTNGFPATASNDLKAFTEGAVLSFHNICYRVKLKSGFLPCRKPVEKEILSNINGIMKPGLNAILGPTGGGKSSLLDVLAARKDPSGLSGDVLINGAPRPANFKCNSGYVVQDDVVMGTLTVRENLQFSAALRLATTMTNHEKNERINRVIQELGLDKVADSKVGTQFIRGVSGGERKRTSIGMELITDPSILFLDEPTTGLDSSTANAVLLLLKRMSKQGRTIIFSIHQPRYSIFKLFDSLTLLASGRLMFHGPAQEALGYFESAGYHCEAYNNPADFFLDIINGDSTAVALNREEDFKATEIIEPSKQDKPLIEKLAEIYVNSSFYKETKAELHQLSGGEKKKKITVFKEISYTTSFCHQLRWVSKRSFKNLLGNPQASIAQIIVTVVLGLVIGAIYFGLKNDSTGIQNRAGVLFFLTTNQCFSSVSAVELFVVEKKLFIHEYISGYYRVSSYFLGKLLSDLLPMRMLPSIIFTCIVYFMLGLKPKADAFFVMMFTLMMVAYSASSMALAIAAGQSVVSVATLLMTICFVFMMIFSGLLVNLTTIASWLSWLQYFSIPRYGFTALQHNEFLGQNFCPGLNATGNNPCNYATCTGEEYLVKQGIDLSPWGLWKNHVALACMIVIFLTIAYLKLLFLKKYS
Method in brief: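 Cells held drug-free 7 days. 3 × 10^5 cells were suspended in IMDM with 5% FCS and loaded with pheophorbide A (ex 395/em 670 nm) for 1 h, with or without LCA (20 μM for single-concentration accumulation) or Ko143 3 μM as reference. Read immediately by flow cytometry. Efflux inhibition was run over a concentration range; mean ± SD of three experiments.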

[2] = target: T2, ATP-dependent translocase ABCB1 (Homo sapiens, UniProt P08183); test: Reversal of human ABCB1-mediated multidrug resistance in HEK293/MDR19 cells assessed as fold change in colchicine IC50 at 2 uM after 72 hrs by CCK8 relative to colchicine IC50; format: cell-based
Method in brief: (§1)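 Cells were seeded at 5000/well for 24 h, then given colchicine, etoposide, mitoxantrone or topotecan ± non-toxic modulator (0.5–3.0 μM) for 72 h, with DMSO up to 0.5%. IC50 came from fitted curves (mean ± SD, three experiments). Fold-reversal = IC50 without modulator ÷ IC50 with modulator.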

HEK293 = test: Effect on Colchicine-induced cytotoxicity against HEK293 cells assessed as fold change in colchicine IC50 at 1 uM after 72 hrs by CCK8 assay relative to colchicine IC50; format: cell-based; details: human, hek293, 72 h
Method in brief: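 Reversal assay in parental pcDNA-HEK293 and transfected HEK293 lines (ABCB1 for colchicine, ABCC1 for etoposide, ABCG2 for mitoxantrone/topotecan). Substrate drug series was given with or without nontoxic modulator (0.5, 1.0, 2.0 or 3.0 μM) for 72 h, with a CCK-8 read-out. Fold-reversal is substrate IC50 without modulator divided by IC50 with modulator. Three independent experiments.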

[3] = target: T1, Broad substrate specificity ATP-binding cassette transporter ABCG2; test: Reversal of ABCG2 (unknown origin)-mediated multidrug resistance in human H460-MX20 cells assessed as fold change in mitoxantrone IC50 at 1 uM after 72 hrs by MTT assay relative to mitoxantrone IC50; format: cell-based
Method in brief: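 Cells held drug-free 7 days, seeded at 5000 per well for 24 h, then exposed 72 h to mitoxantrone or topotecan dilutions with DMSO (≤0.5%), LCA 0.5–3.0 μM, or Ko143 1.0 μM. Viability was read by MTT. IC50 came from fitted dose-response curves of three independent experiments. Fold-reversal = IC50 without modulator divided by IC50 with modulator.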

[4] = Cytotoxicity against human NCI-H460/MX20 cells harboring ABCG2 after 72 hrs by MTT assay; format: functional, cell-based; details: NCI-H460/MX20, 72 h
Method in brief: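 Cells seeded at 5000/well, allowed 24 h, then exposed to a concentration series for 72 h at 37 °C in DMSO vehicle (up to 0.5% v/v). HEK293 lines were read with CCK-8 and cancer lines with MTT. IC50 was taken from fitted dose-response curves over at least three independent experiments. Lines were kept drug-free for 7 days before assay.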

S1 = test: Induction of apoptosis in human S1 cells assessed as late apoptotic cells at 10 uM incubated for 48 hrs in presence of topotecan by annexin V/propidium iodide staining based flow cytometry (reference value: 3.6%); format: functional
Method in brief: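 S1 cells were exposed for 48 h to DMSO, 10 μM compound, 5 μM topotecan, or 5 μM topotecan plus 10 μM compound. They were then stained with 1.25 μg/mL annexin V–FITC and 0.1 mg/mL PI for 15 min at room temperature. 10000 cells per sample were analysed by flow cytometry; three independent experiments.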

[5] = target: Multidrug resistance-associated protein 1 (Homo sapiens, UniProt P33527); test: Reversal of human ABCC1-mediated multidrug resistance in HEK293/MRP1 cells assessed as fold-change in etoposide IC50 at 2 uM after 72 hrs by CCK8 relative to etoposide IC50; format: cell-based; method in brief: as §1
[6] = target: T2, ATP-dependent translocase ABCB1; test: Reversal of human ABCB1-mediated multidrug resistance in HEK293/MDR19 cells assessed as fold change in colchicine IC50 at 1 uM after 72 hrs by CCK8 relative to colchicine IC50; format: cell-based; method in brief: as §1
NCI-H460 = test: Effect on topotecan-induced cytotoxicity against human H460 cells assessed as fold change in topotecan IC50 at 3 uM after 72 hrs by MTT assay relative to topotecan IC50; format: functional
Method in brief: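 Parental S1 colon and H460 lung cancer cells were exposed for 72 h to a mitoxantrone or topotecan concentration series, with or without modulator at 0.5–3.0 μM, and read by MTT. Fold-reversal is IC50 without modulator divided by IC50 with modulator, taken from dose-response curves of three independent experiments.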

S1-M1-80 [7] = test: Potentiation of topotecan-induced apoptosis in human S1-M1-80 cells harboring ABCG2 (unknown origin) assessed as necrotic cells at 10 uM incubated for 48 hrs by annexin V/propidium iodide staining based flow cytometry (reference value: 0.4%); format: functional
LS180 = test: Upregulation of ABCG2 mRNA expression in human LS180 cells at 1 uM by […] relative to control; format: functional
[8] = target: T2, ATP-dependent translocase ABCB1; test: Reversal of human ABCB1-mediated multidrug resistance in HEK293/MDR19 cells assessed as fold change in colchicine IC50 at 3 uM after 72 hrs by CCK8 relative to colchicine IC50; format: cell-based; method in brief: as §1
[9] = target: T1, Broad substrate specificity ATP-binding cassette transporter ABCG2; test: Reversal of human ABCG2-mediated multidrug resistance in HEK293/R482 cells assessed as fold-change in topotecan IC50 at 3 uM after 72 hrs by CCK8 relative to topotecan IC50; format: cell-based; method in brief: as §1
S1-M1-80 [10] = test: Induction of apoptosis in human S1-M1-80 cells harboring ABCG2 (unknown origin) assessed as viable cells at 10 uM incubated for 48 hrs by annexin V/propidium iodide staining based flow cytometry (reference value: 93.9%); format: functional; details: S1-M1-80, 48 h, read-out: Activity

T2 sequence (P08183 whole entry): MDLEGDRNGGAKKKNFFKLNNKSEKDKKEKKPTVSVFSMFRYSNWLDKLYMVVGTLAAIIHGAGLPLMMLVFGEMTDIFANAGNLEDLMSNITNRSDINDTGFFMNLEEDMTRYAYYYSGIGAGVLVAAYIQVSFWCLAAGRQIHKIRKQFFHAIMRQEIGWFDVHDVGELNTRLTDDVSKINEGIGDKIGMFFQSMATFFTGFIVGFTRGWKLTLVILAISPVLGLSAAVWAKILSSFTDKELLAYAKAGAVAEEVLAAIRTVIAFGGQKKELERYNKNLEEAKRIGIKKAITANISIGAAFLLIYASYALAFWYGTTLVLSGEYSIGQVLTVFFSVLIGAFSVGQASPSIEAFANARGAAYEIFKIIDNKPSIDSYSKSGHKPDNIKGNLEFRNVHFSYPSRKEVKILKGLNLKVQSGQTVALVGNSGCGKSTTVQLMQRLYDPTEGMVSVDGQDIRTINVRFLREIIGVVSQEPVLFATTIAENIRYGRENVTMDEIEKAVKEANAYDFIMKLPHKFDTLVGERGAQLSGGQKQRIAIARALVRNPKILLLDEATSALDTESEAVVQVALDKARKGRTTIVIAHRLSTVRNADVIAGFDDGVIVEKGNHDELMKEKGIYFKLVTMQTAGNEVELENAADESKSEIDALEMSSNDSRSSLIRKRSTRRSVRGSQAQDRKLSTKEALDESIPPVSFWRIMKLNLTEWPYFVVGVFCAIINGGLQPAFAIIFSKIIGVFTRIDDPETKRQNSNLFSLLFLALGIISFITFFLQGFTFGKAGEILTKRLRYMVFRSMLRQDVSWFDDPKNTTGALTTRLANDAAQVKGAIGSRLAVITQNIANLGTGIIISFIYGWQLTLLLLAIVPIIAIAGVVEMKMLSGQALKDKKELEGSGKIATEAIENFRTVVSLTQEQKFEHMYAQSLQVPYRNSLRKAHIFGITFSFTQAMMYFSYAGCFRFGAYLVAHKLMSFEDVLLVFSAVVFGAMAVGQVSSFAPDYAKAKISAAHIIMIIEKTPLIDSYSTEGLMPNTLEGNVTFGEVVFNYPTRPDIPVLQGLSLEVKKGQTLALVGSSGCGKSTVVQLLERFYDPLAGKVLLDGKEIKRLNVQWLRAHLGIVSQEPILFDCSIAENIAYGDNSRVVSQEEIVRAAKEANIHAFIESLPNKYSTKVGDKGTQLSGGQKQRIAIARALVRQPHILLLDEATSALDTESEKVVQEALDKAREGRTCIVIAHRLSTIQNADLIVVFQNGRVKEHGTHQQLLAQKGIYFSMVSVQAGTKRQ
Multidrug resistance-associated protein 1, sequence (P33527 whole entry): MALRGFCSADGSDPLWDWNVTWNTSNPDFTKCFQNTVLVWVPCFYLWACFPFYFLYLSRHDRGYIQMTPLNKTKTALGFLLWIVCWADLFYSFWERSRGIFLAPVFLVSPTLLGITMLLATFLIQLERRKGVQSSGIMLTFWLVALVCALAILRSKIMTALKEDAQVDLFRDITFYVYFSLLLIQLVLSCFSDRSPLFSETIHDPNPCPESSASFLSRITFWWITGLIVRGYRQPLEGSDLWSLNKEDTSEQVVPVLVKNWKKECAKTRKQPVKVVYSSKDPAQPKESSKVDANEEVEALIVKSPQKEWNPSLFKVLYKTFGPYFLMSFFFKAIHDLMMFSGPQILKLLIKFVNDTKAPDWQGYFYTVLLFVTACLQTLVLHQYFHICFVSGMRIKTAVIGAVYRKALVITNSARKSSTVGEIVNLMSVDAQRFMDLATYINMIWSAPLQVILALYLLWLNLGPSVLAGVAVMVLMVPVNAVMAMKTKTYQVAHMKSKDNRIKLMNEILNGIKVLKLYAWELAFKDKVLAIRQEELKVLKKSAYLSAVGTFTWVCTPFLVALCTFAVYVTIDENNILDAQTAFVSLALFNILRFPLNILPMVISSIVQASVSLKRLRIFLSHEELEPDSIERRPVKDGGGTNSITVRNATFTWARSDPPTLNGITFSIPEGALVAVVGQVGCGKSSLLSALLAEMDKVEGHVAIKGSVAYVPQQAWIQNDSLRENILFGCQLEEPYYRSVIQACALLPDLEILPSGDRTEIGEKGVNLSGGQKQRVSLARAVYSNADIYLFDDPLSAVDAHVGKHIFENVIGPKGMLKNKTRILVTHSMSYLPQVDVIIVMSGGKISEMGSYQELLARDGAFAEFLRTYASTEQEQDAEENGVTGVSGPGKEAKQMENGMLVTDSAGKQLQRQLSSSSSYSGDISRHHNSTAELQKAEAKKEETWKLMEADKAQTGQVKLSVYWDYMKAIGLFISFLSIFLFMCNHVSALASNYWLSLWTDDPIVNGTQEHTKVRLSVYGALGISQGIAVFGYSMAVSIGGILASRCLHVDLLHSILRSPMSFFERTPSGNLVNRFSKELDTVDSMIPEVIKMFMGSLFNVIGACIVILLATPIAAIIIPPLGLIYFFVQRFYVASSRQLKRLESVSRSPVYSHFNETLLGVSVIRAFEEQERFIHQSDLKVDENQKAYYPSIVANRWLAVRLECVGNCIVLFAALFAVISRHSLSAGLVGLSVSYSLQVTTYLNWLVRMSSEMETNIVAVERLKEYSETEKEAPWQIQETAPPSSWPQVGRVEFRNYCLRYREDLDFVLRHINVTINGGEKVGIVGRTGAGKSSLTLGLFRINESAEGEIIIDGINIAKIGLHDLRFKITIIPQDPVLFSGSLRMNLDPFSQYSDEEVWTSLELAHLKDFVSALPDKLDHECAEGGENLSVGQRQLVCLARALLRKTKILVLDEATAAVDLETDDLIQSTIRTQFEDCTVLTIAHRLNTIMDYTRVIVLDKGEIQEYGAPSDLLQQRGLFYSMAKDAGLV

For C=CC(C)(C)c1cc(/C=C/C(=O)c2ccc(O)cc2)c(OC)cc1O [LICOAGROCHACONE A], the Activity [1] was “Active”, the “fold change (FC)” value [2] was 0.8 and the “fold change (FC)” value (HEK293) was 1.1. For the same compound, the “fold change (FC)” value [3] was 13.4, the IC50 [4] was 10 to 50 µM and the Activity (S1) was 22.5%. The “fold change (FC)” value [5] was 1, the “fold change (FC)” value [6] was 0.8 and the “fold change (FC)” value (NCI-H460) was 1.7. For the same compound, the Activity (S1-M1-80 [7]) was 0.8%, the “fold change (FC)” value (LS180) was 2 - 6 and the “fold change (FC)” value [8] was 0.9. The “fold change (FC)” value [9] was 4.7 and the viability at 10 µM (S1-M1-80 [10]) was 94.4%.
